Assay results: ChEMBL document CHEMBL1151705, “Novel azalides derived from 16-membered macrolides. Part II: Isolation of the linear 9-formylcarboxylic acid and its sequential macrocyclization with an amino alcohol or an azidoamine” (2008)
Values after ≈ are worked out from the molar mass of the structure shown.

Legend:
Assay type in all cases: functional
Streptococcus pyogenes [1] = experiment: Antimicrobial activity against Streptococcus pyogenes 2 constitutively expressing ermB after 20 hrs by agar dilution method
Method in brief: (§1)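 Streptococci, H. influenzae and M. catarrhalis were precultured on blood agar plates. Suspensions of about 10⁶ CFU/ml were inoculated onto sensitivity disk agar supplemented with 5% horse blood and incubated at 37 °C for 20 h. MIC was read as the lowest drug concentration with no visible growth.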

Streptococcus pneumoniae [2] = experiment: Antimicrobial activity against Streptococcus pneumoniae 6 constitutively expressing ermB after 20 hrs by agar dilution method; settings: Streptococcus pneumoniae, 20 h; read-out: MIC; method in brief: as §1
Streptococcus pneumoniae [3] = experiment: Antimicrobial activity against drug-susceptible Streptococcus pneumoniae DP1 Type1 after 20 hrs by agar dilution method; settings: Streptococcus pneumoniae, 20 h; read-out: MIC; method in brief: as §1
Haemophilus influenzae [4] = experiment: Antimicrobial activity against drug-susceptible Haemophilus influenzae 4 after 20 hrs by agar dilution method; settings: Haemophilus influenzae, 20 h; read-out: MIC; method in brief: as §1
Streptococcus pneumoniae [5] = experiment: Antimicrobial activity against Streptococcus pneumoniae 9 expressing mefA after 20 hrs by agar dilution method; settings: Streptococcus pneumoniae, 20 h; read-out: MIC; method in brief: as §1
Staphylococcus aureus [6] = experiment: Antimicrobial activity against drug-susceptible Staphylococcus aureus 209P JC-1 after 20 hrs by agar dilution method; settings: Staphylococcus aureus, 209P, 20 h; read-out: MIC
Method in brief: (§2)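 Agar dilution MIC. S. aureus seed culture was grown in sensitivity test broth. Cell suspension (about 10⁶ CFU/ml) was inoculated onto sensitivity disk agar with 5% horse blood and incubated at 37 °C for 20 h. MIC was the lowest drug concentration that prevented visible growth.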

Haemophilus influenzae [7] = experiment: Antimicrobial activity against drug-susceptible Haemophilus influenzae 3 after 20 hrs by agar dilution method; settings: Haemophilus influenzae, 20 h; read-out: MIC; method in brief: as §1
Haemophilus influenzae [8] = experiment: Antimicrobial activity against drug-susceptible Haemophilus influenzae 2 after 20 hrs by agar dilution method; settings: Haemophilus influenzae, 20 h; read-out: MIC; method in brief: as §1
Streptococcus pneumoniae [9] = experiment: Antimicrobial activity against Streptococcus pneumoniae 5 constitutively expressing ermB/mefA after 20 hrs by agar dilution method; settings: Streptococcus pneumoniae, 20 h; read-out: MIC; method in brief: as §1
Streptococcus pneumoniae [10] = experiment: Antimicrobial activity against Streptococcus pneumoniae 8 expressing inducible ermB after 20 hrs by agar dilution method; settings: Streptococcus pneumoniae, 20 h; read-out: MIC; method in brief: as §1
Staphylococcus aureus [11] = experiment: Antimicrobial activity against Staphylococcus aureus 4 constitutively expressing ermA after 20 hrs by agar dilution method; method in brief: as §2
Streptococcus pyogenes [12] = experiment: Antimicrobial activity against Streptococcus pyogenes 3 expressing mefA after 20 hrs by agar dilution method; settings: Streptococcus pyogenes, 20 h; read-out: MIC; method in brief: as §1
Staphylococcus aureus [13] = experiment: Antimicrobial activity against drug-susceptible Staphylococcus aureus 3 after 20 hrs by agar dilution method; settings: Staphylococcus aureus, 20 h; read-out: MIC; method in brief: as §2
Staphylococcus aureus [14] = experiment: Antimicrobial activity against drug-susceptible Staphylococcus aureus 2 after 20 hrs by agar dilution method; settings: Staphylococcus aureus, 20 h; read-out: MIC; method in brief: as §2
Streptococcus pneumoniae [15] = experiment: Antimicrobial activity against Streptococcus pneumoniae 7 expressing inducible ermB after 20 hrs by agar dilution method; settings: Streptococcus pneumoniae, 20 h; read-out: MIC; method in brief: as §1
Streptococcus pyogenes [16] = experiment: Antimicrobial activity against drug-susceptible Streptococcus pyogenes 1 after 20 hrs by agar dilution method; settings: Streptococcus pyogenes, 20 h; read-out: MIC; method in brief: as §1
Moraxella catarrhalis [17] = experiment: Antimicrobial activity against drug-susceptible Moraxella catarrhalis 2 after 20 hrs by agar dilution method; settings: Moraxella catarrhalis, 20 h; read-out: MIC; method in brief: as §1
Staphylococcus aureus [18] = experiment: Antimicrobial activity against Staphylococcus aureus 6 expressing inducible ermB after 20 hrs by agar dilution method; method in brief: as §2
Moraxella catarrhalis [19] = experiment: Antimicrobial activity against drug-susceptible Moraxella catarrhalis 1 after 20 hrs by agar dilution method; settings: Moraxella catarrhalis, 20 h; read-out: MIC; method in brief: as §1
Haemophilus influenzae [20] = experiment: Antimicrobial activity against drug-susceptible Haemophilus influenzae 1 after 20 hrs by agar dilution method; settings: Haemophilus influenzae, 20 h; read-out: MIC; method in brief: as §1
Streptococcus pneumoniae [21] = experiment: Antimicrobial activity against drug-susceptible Streptococcus pneumoniae 2 after 20 hrs by agar dilution method; settings: Streptococcus pneumoniae, 20 h; read-out: MIC; method in brief: as §1
Staphylococcus aureus [22] = experiment: Antimicrobial activity against Staphylococcus aureus 5 expressing inducible ermB after 20 hrs by agar dilution method; settings: Staphylococcus aureus, 20 h; read-out: MIC; method in brief: as §2
Streptococcus pneumoniae [23] = experiment: Antimicrobial activity against Streptococcus pneumoniae 10 expressing mefA after 20 hrs by agar dilution method; settings: Streptococcus pneumoniae, 20 h; read-out: MIC; method in brief: as §1

SMILES	MIC (Streptococcus pyogenes [1]) [mg/L]	MIC (Streptococcus pneumoniae [2]) [mg/L]	MIC (Streptococcus pneumoniae [3]) [mg/L]	MIC (Haemophilus influenzae [4]) [mg/L]	MIC (Streptococcus pneumoniae [5]) [mg/L]	MIC (Staphylococcus aureus [6]) [mg/L]	MIC (Haemophilus influenzae [7]) [mg/L]	MIC (Haemophilus influenzae [8]) [mg/L]	MIC (Streptococcus pneumoniae [9]) [mg/L]	MIC (Streptococcus pneumoniae [10]) [mg/L]	MIC (Staphylococcus aureus [11]) [mg/L]	MIC (Streptococcus pyogenes [12]) [mg/L]	MIC (Staphylococcus aureus [13]) [mg/L]	MIC (Staphylococcus aureus [14]) [mg/L]	MIC (Streptococcus pneumoniae [15]) [mg/L]	MIC (Streptococcus pyogenes [16]) [mg/L]	MIC (Moraxella catarrhalis [17]) [mg/L]	MIC (Staphylococcus aureus [18]) [mg/L]	MIC (Moraxella catarrhalis [19]) [mg/L]	MIC (Haemophilus influenzae [20]) [mg/L]	further results
CCOC(=O)[C@H]1[C@H](C)O[C@@H](O[C@H]2[C@H](N(C)C)[C@@H](O)[C@H](O[C@H]3[C@@H](CC=O)C[C@@H](C)[C@@H](OC(C)=O)CN(CCCCc4ccccc4)CCC[C@@H](C)OC(=O)C[C@@H](OC(=O)CC)[C@@H]3OC)O[C@@H]2C)C[C@@]1(C)OC(C)=O	> 128	> 128	0.25 (≈ 0.241 µM)	> 128	0.25 (≈ 0.241 µM)	0.5 (≈ 0.483 µM)	> 128	4 (≈ 3.86 µM)	> 128	4 (≈ 3.86 µM)	> 128	1 (≈ 0.966 µM)	1 (≈ 0.966 µM)	2 (≈ 1.93 µM)	4 (≈ 3.86 µM)	0.25 (≈ 0.241 µM)	2 (≈ 1.93 µM)	2 (≈ 1.93 µM)	1 (≈ 0.966 µM)	> 128	MIC (Streptococcus pneumoniae [21]): 0.25 mg/L (≈ 0.241 µM); MIC (Staphylococcus aureus [22]): 1 mg/L (≈ 0.966 µM); MIC (Streptococcus pneumoniae [23]): 0.13 mg/L (≈ 0.126 µM)
CCOC(=O)[C@H]1[C@H](C)O[C@@H](O[C@H]2[C@H](N(C)C)[C@@H](O)[C@H](O[C@H]3[C@@H](CC=O)C[C@@H](C)[C@@H](OC(C)=O)CN(CCCCc4ccccc4)CCNC(=O)C[C@@H](OC(=O)CC)[C@@H]3OC)O[C@@H]2C)C[C@@]1(C)OC(C)=O	> 128	> 128	0.5 (≈ 0.504 µM)	8 (≈ 8.06 µM)	1 (≈ 1.01 µM)	0.5 (≈ 0.504 µM)	8 (≈ 8.06 µM)	2 (≈ 2.02 µM)	> 128	> 128	> 128	1 (≈ 1.01 µM)	1 (≈ 1.01 µM)	2 (≈ 2.02 µM)	> 128	0.5 (≈ 0.504 µM)	1 (≈ 1.01 µM)	2 (≈ 2.02 µM)	0.5 (≈ 0.504 µM)	> 128	MIC (Streptococcus pneumoniae [21]): 0.5 mg/L (≈ 0.504 µM); MIC (Staphylococcus aureus [22]): 1 mg/L (≈ 1.01 µM); MIC (Streptococcus pneumoniae [23]): 0.5 mg/L (≈ 0.504 µM)
CCOC(=O)[C@H]1[C@H](C)O[C@@H](O[C@H]2[C@H](N(C)C)[C@@H](O)[C@H](O[C@H]3[C@@H](CC=O)C[C@@H](C)[C@@H](O)CN(CCCc4ccnc5ccccc45)CCCNC(=O)C[C@@H](OC(=O)CC)[C@@H]3OC)O[C@@H]2C)C[C@@]1(C)O	> 128	> 128	0.06 (≈ 0.0626 µM)	8 (≈ 8.34 µM)	0.13 (≈ 0.136 µM)	0.5 (≈ 0.521 µM)	4 (≈ 4.17 µM)	1 (≈ 1.04 µM)	> 128	16 (≈ 16.7 µM)	> 128	1 (≈ 1.04 µM)	0.5 (≈ 0.521 µM)	1 (≈ 1.04 µM)	16 (≈ 16.7 µM)	0.25 (≈ 0.261 µM)	1 (≈ 1.04 µM)	0.5 (≈ 0.521 µM)	2 (≈ 2.09 µM)	16 (≈ 16.7 µM)	MIC (Streptococcus pneumoniae [21]): 0.13 mg/L (≈ 0.136 µM); MIC (Staphylococcus aureus [22]): 0.5 mg/L (≈ 0.521 µM); MIC (Streptococcus pneumoniae [23]): 0.13 mg/L (≈ 0.136 µM)
CCOC(=O)[C@H]1[C@H](C)O[C@@H](O[C@H]2[C@H](N(C)C)[C@@H](O)[C@H](O[C@H]3[C@@H](CC=O)C[C@@H](C)[C@@H](OC(C)=O)CN(CCCCc4ccccc4)C[C@@H](C)NC(=O)C[C@@H](OC(=O)CC)[C@@H]3OC)O[C@@H]2C)C[C@@]1(C)OC(C)=O	> 128	> 128	0.5 (≈ 0.497 µM)	16 (≈ 15.9 µM)	1 (≈ 0.994 µM)	1 (≈ 0.994 µM)	16 (≈ 15.9 µM)	4 (≈ 3.98 µM)	> 128	32 (≈ 31.8 µM)	> 128	1 (≈ 0.994 µM)	2 (≈ 1.99 µM)	4 (≈ 3.98 µM)	32 (≈ 31.8 µM)	0.5 (≈ 0.497 µM)	1 (≈ 0.994 µM)	2 (≈ 1.99 µM)	1 (≈ 0.994 µM)	> 128	MIC (Streptococcus pneumoniae [21]): 1 mg/L (≈ 0.994 µM); MIC (Staphylococcus aureus [22]): 1 mg/L (≈ 0.994 µM); MIC (Streptococcus pneumoniae [23]): 1 mg/L (≈ 0.994 µM)
